According to ChEMBL document CHEMBL1781892, “Microwave assisted synthesis and structure-activity relationship of 4-hydroxy-N'-[1-phenylethylidene]-2H/2-methyl-1,2-benzothiazine-3-carbohydrazide 1,1-dioxides as anti-microbial agents” (2011):

What was measured:
Format in all cases: functional
Aspergillus fumigatus [1] = test: Antifungal activity against Aspergillus fumigatus using 1 x 10^5 spore/100 uL assessed as 99.5% fungal killing of original inoculum after 72 hrs by microdilution method
Trichoderma viride [2] = test: Antifungal activity against Trichoderma viride using 1 x 10^5 spore/100 uL assessed as 99.5% fungal killing of original inoculum after 72 hrs by microdilution method
Curvularia australiensis [3] = test: Antifungal activity against Drechslera australiensis using 1 x 10^5 spore/100 uL assessed as 99.5% fungal killing of original inoculum after 72 hrs by microdilution method
Aspergillus flavus [4] = test: Antifungal activity against Aspergillus flavus using 1 x 10^5 spore/100 uL after 72 hrs by microdilution method
Aspergillus niger [5] = test: Antifungal activity against Aspergillus niger using 1 x 10^5 spore/100 uL assessed as 99.5% fungal killing of original inoculum after 72 hrs by microdilution method
Curvularia australiensis [6] = test: Antifungal activity against Drechslera australiensis using 1 x 10^5 spore/100 uL after 72 hrs by microdilution method
Aspergillus fumigatus [7] = test: Antifungal activity against Aspergillus fumigatus using 1 x 10^5 spore/100 uL after 72 hrs by microdilution method
[8] = Antifungal activity against Trichoderma reesei using 1 x 10^5 spore/100 uL assessed as 99.5% fungal killing of original inoculum after 72 hrs by microdilution method
[9] = Antifungal activity against Trichoderma reesei using 1 x 10^5 spore/100 uL after 72 hrs by microdilution method
Outline: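 Spores washed from malt agar cultures with sterile 0.85% saline plus 0.1% Tween 80, adjusted to about 1.0×10^5 per 100 µl well. Compounds from a 1 mg/ml DMSO stock were serially diluted in malt broth with inoculum in 96-well plates and incubated 72 h at 28 °C. MIC is the lowest concentration with no visible growth under a binocular microscope. DMSO served as negative control.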

Aspergillus niger [10] = test: Antifungal activity against Aspergillus niger using 1 x 10^5 spore/100 uL after 72 hrs by microdilution method
Aspergillus flavus [11] = test: Antifungal activity against Aspergillus flavus using 1 x 10^5 spore/100 uL assessed as 99.5% fungal killing of original inoculum after 72 hrs by microdilution method
Trichoderma viride [12] = test: Antifungal activity against Trichoderma viride using 1 x 10^5 spore/100 uL after 72 hrs by microdilution method
Bacillus cereus = test: Antibacterial activity against Bacillus cereus using 1 x 10^4 CFU/ml inoculum after 24 hrs by microdilution method
Bacillus thuringiensis = test: Antibacterial activity against Bacillus thuringiensis using 1 x 10^4 CFU/ml inoculum after 24 hrs by microdilution method
Bacillus subtilis = test: Antibacterial activity against Bacillus subtilis using 1 x 10^4 CFU/ml inoculum after 24 hrs by microdilution method
Escherichia coli = test: Antibacterial activity against Escherichia coli using 1 x 10^4 CFU/ml inoculum after 24 hrs by microdilution method
Staphylococcus aureus = test: Antibacterial activity against Staphylococcus aureus using 1 x 10^4 CFU/ml inoculum after 24 hrs by microdilution method
Pseudomonas aeruginosa = test: Antibacterial activity against Pseudomonas aeruginosa using 1 x 10^4 CFU/ml inoculum after 24 hrs by microdilution method

| Structure (SMILES) | MFC (Aspergillus fumigatus [1]) | MFC (Trichoderma viride [2]) | MFC (Curvularia australiensis [3]) | MIC (Aspergillus flavus [4]) | MFC (Aspergillus niger [5]) | MIC (Curvularia australiensis [6]) | MIC (Aspergillus fumigatus [7]) | MFC [8] | MIC [9] | MIC (Aspergillus niger [10]) | MFC (Aspergillus flavus [11]) | MIC (Trichoderma viride [12]) | MIC (Bacillus cereus) | MIC (Bacillus thuringiensis) | MIC (Bacillus subtilis) | MIC (Escherichia coli) | MIC (Staphylococcus aureus) | MIC (Pseudomonas aeruginosa) |
| --- | --- | --- | --- | --- | --- | --- | --- | --- | --- | --- | --- | --- | --- | --- | --- | --- | --- | --- |
| C/C(=N\NC(=O)C1=C(O)c2ccccc2S(=O)(=O)N1)c1ccccc1Br | 157.3 ×10⁻² umol | 142.4 ×10⁻² umol | 158.4 ×10⁻² umol | 90 ×10⁻² umol | 186.8 ×10⁻² umol | 76.3 ×10⁻² umol | 83.8 ×10⁻² umol | 147 ×10⁻² µmol | 74.8 ×10⁻² µmol | 93.2 ×10⁻² umol | 177.7 ×10⁻² umol | 75.6 ×10⁻² umol |  |  |  |  |  |  |
| CN1C(C(=O)NN)=C(O)c2ccccc2S1(=O)=O | >200 ×10⁻² umol | >200 ×10⁻² umol | >200 ×10⁻² umol | >100 ×10⁻² umol | >200 ×10⁻² umol | >100 ×10⁻² umol | >100 ×10⁻² umol | > 200 ×10⁻² µmol | > 100 ×10⁻² µmol | >100 ×10⁻² umol | >200 ×10⁻² umol | >100 ×10⁻² umol |  |  |  |  |  |  |
| C/C(=N\NC(=O)C1=C(O)c2ccccc2S(=O)(=O)N1)c1ccc(Cl)c(Cl)c1 | 136.2 ×10⁻² umol | 118.7 ×10⁻² umol | 123.4 ×10⁻² umol | 75.2 ×10⁻² umol | 150.2 ×10⁻² umol | 61.8 ×10⁻² umol | 68.1 ×10⁻² umol | 108 ×10⁻² µmol | 59.2 ×10⁻² µmol | 75.2 ×10⁻² umol | 150.3 ×10⁻² umol | 61.3 ×10⁻² umol |  |  |  |  |  |  |
| C/C(=N\NC(=O)C1=C(O)c2ccccc2S(=O)(=O)N1C)c1ccc(Cl)cc1Cl | 134.7 ×10⁻² umol | 125 ×10⁻² umol | 122.7 ×10⁻² umol | 71.6 ×10⁻² umol | 148.3 ×10⁻² umol | 61.5 ×10⁻² umol | 67.3 ×10⁻² umol | 118 ×10⁻² µmol | 59.1 ×10⁻² µmol | 74.2 ×10⁻² umol | 143.1 ×10⁻² umol | 62.7 ×10⁻² umol |  |  |  |  |  |  |
| NNC(=O)C1=C(O)c2ccccc2S(=O)(=O)N1 | >200 ×10⁻² umol | >200 ×10⁻² umol | >200 ×10⁻² umol | >100 ×10⁻² umol | >200 ×10⁻² umol | >100 ×10⁻² umol | >100 ×10⁻² umol | > 200 ×10⁻² µmol | > 100 ×10⁻² µmol | >100 ×10⁻² umol | >200 ×10⁻² umol | >100 ×10⁻² umol |  |  |  |  |  |  |
| C/C(=N\NC(=O)C1=C(O)c2ccccc2S(=O)(=O)N1)c1ccc(Cl)cc1Cl | 142.5 ×10⁻² umol | 125.7 ×10⁻² umol | 123.9 ×10⁻² umol | 71.8 ×10⁻² umol | 149 ×10⁻² umol | 62 ×10⁻² umol | 67.4 ×10⁻² umol | 119 ×10⁻² µmol | 59.4 ×10⁻² µmol | 74.6 ×10⁻² umol | 143.5 ×10⁻² umol | 62.9 ×10⁻² umol |  |  |  |  |  |  |
| C/C(=N\NC(=O)C1=C(O)c2ccccc2S(=O)(=O)N1C)c1ccc(Br)cc1 | 177 ×10⁻² umol | 139.4 ×10⁻² umol | 148.4 ×10⁻² umol | 93.4 ×10⁻² umol | >200 ×10⁻² umol | 77.3 ×10⁻² umol | 85.5 ×10⁻² umol | 142 ×10⁻² µmol | 74.6 ×10⁻² µmol | 96 ×10⁻² umol | 189.8 ×10⁻² umol | 74.3 ×10⁻² umol |  |  |  |  |  |  |
| C/C(=N\NC(=O)C1=C(O)c2ccccc2S(=O)(=O)N1C)c1ccc(Cl)c(Cl)c1 | 136.3 ×10⁻² umol | 122.5 ×10⁻² umol | 122.6 ×10⁻² umol | 75 ×10⁻² umol | 149.5 ×10⁻² umol | 61.5 ×10⁻² umol | 68.1 ×10⁻² umol | 158 ×10⁻² µmol | 59 ×10⁻² µmol | 75 ×10⁻² umol | 150 ×10⁻² umol | 61.2 ×10⁻² umol |  |  |  |  |  |  |
| CN[C@@H]1[C@H](O[C@H]2[C@H](O[C@H]3[C@H](O)[C@@H](O)[C@H](N=C(N)N)[C@@H](O)[C@@H]3N=C(N)N)O[C@@H](C)[C@]2(O)C=O)O[C@@H](CO)[C@H](O)[C@H]1O [STREPTOMYCIN] |  |  |  |  |  |  |  |  |  |  |  |  | 4.3 ×10⁻² umol | 4.4 ×10⁻² umol | 4.2 ×10⁻² umol | 16.5 ×10⁻² umol | 16.5 ×10⁻² umol | 16.5 ×10⁻² umol |
| c1ccc(-c2ccc(C(c3ccccc3)n3ccnc3)cc2)cc1 (stereo not given) [BIFONAZOLE] | 64 ×10⁻² umol | 80 ×10⁻² umol | 75 ×10⁻² umol | 48 ×10⁻² umol | 64 ×10⁻² umol | 57.5 ×10⁻² umol | 48 ×10⁻² umol | 78 ×10⁻² µmol | 60.2 ×10⁻² µmol | 48 ×10⁻² umol | 64 ×10⁻² umol | 64 ×10⁻² umol |  |  |  |  |  |  |
| C/C(=N\NC(=O)C1=C(O)c2ccccc2S(=O)(=O)N1C)c1ccccc1Br | 163.6 ×10⁻² umol | 149.9 ×10⁻² umol | 151.7 ×10⁻² umol | 89.4 ×10⁻² umol | 186 ×10⁻² umol | 76.2 ×10⁻² umol | 83.6 ×10⁻² umol | 151 ×10⁻² µmol | 74.5 ×10⁻² µmol | 93.1 ×10⁻² umol | 168.5 ×10⁻² umol | 75.4 ×10⁻² umol |  |  |  |  |  |  |
| C/C(=N\NC(=O)C1=C(O)c2ccccc2S(=O)(=O)N1)c1ccc(Br)cc1 | 191 ×10⁻² umol | 188.2 ×10⁻² umol | 143.9 ×10⁻² umol | 93.7 ×10⁻² umol | 188.5 ×10⁻² umol | 77.5 ×10⁻² umol | 85.7 ×10⁻² umol | 130 ×10⁻² µmol | 74.9 ×10⁻² µmol | 96.4 ×10⁻² umol | 173.2 ×10⁻² umol | 74.4 ×10⁻² umol |  |  |  |  |  |  |
| C/C(=N\NC(=O)C1=C(O)c2ccccc2S(=O)(=O)N1)c1ccccc1Cl | 150.4 ×10⁻² umol | 123.9 ×10⁻² umol | 125.1 ×10⁻² umol | 87.3 ×10⁻² umol | 179.1 ×10⁻² umol | 63.8 ×10⁻² umol | 76.2 ×10⁻² umol | 123 ×10⁻² µmol | 61.4 ×10⁻² µmol | 89.6 ×10⁻² umol | 164.6 ×10⁻² umol | 66.8 ×10⁻² umol | 11.5 ×10⁻² umol | 12.1 ×10⁻² umol | 11.4 ×10⁻² umol | 32.5 ×10⁻² umol | 31.3 ×10⁻² umol |  |
